Test results published in PMC7877830 (Clinical and Translational Science, 2020).
Values joined by “and” are separate entries in the source; they are usually repeats but may differ in a detail not shown here. Identical values can stand only once. Like-named read-outs stand apart in the source and are kept apart here.

Tests used:
OATP1B3 [1] = details: read-out: Km for OATP1B3; cited from earlier work
OATP1B1/1B3 [2] = format: in vivo, human; details: for AUC0–16 of endogenous biomarker / AUC0–48 of endogenous biomarker / Cmax of endogenous biomarker: geometric mean (mean, %CV); for AUC0–16 ratio relative to baseline / AUC0–48 ratio relative to baseline / Cmax ratio relative to baseline: point estimate (90% CI)
Procedure, shortened: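 Healthy volunteers in a crossover each got a single fasting 300/120 mg dose of formulation A, B or C. Plasma (K2EDTA, stored −20 °C) drawn predose and up to 48 h. Cmax, AUC0–16 and AUC0–48 derived noncompartmentally by linear trapezoid. Predose level served as baseline; baseline AUC = baseline concentration × interval. Ratios to baseline given with 90% CI; mixed model compared A or B with C.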

OATP1B1 [3] = details: read-out: Km for OATP1B1; cited from earlier work
OATP1B1/1B3 [4] = details: n = 56; across different ethnicities; cited from earlier work
[5] = cited from earlier work
OATP1B3 [6] = details: read-out: OATP1B3 IC50; in vitro; cited from earlier work
OATP1B1 [7] = details: read-out: OATP1B1 IC50, cited from earlier work
[8] = cited from earlier work; remark: listed apart in the source
[9] = format: in vivo, human; details: for AUC(0-t) / Cmax: human, plasma, oral; for Cmax: geometric mean (mean, %CV), healthy subjects
Procedure, shortened: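 Phase I single-dose complete crossover in healthy subjects, randomised to two test formulations and a reference formulation. Dosed 300/120 mg fasting in the morning, with at least 5 days washout; subjects confined ~4 days on standardized meals. Plasma (K2EDTA, stored −20 °C) sampled predose to 48 h and extracted liquid-liquid with deuterated internal standards. Calibration ~0.200–100 ng/mL; high range ~85.0–10,000 (GLE) or ~85.0–1,050 ng/mL (PIB). Noncompartmental, linear-trapezoidal analysis; BLQ set to zero.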

OATP1B1 [10] = details: as per the FDA guidance; unbound concentration in hepatic portal vein; cited from earlier work
OATP1B3 [11] = details: as per the FDA guidance; unbound concentration in hepatic portal vein; cited from earlier work
[12] = cited from earlier work; remark: listed apart in the source
[13] = after GLE/PIB 300/120 mg Formulation A
[14] = after GLE/PIB 300/120 mg Formulation B
[15] = after GLE/PIB 300/120 mg Formulation C
[16] = AUC0–16, geometric mean (mean, %CV), GLE/PIB 300/120 mg Formulation A
[17] = AUC0–16, geometric mean (mean, %CV), GLE/PIB 300/120 mg Formulation B
[18] = AUC0–16, geometric mean (mean, %CV), GLE/PIB 300/120 mg Formulation C
[19] = AUC0–48, geometric mean (mean, %CV), GLE/PIB 300/120 mg Formulation A
[20] = AUC0–48, geometric mean (mean, %CV), GLE/PIB 300/120 mg Formulation B
[21] = AUC0–48, geometric mean (mean, %CV), GLE/PIB 300/120 mg Formulation C
[22] = single dose GLE/PIB 300/120 mg Formulation A, fasting
[23] = single dose GLE/PIB 300/120 mg Formulation B, fasting
[24] = single dose GLE/PIB 300/120 mg Formulation C (reference), fasting

Row | SMILES | AUC0–16 of endogenous biomarker (OATP1B1/1B3 [2]; [13]) | AUC0–48 of endogenous biomarker (OATP1B1/1B3 [2]; [13]) | Cmax of endogenous biomarker (OATP1B1/1B3 [2]; [13]) | AUC0–16 of endogenous biomarker (OATP1B1/1B3 [2]; [14]) | AUC0–48 of endogenous biomarker (OATP1B1/1B3 [2]; [14]) | Cmax of endogenous biomarker (OATP1B1/1B3 [2]; [14]) | AUC0–16 of endogenous biomarker (OATP1B1/1B3 [2]; [15]) | AUC0–48 of endogenous biomarker (OATP1B1/1B3 [2]; [15]) | Cmax of endogenous biomarker (OATP1B1/1B3 [2]; [15]) | AUC0–16 ratio relative to baseline (OATP1B1/1B3 [2]; [13]) | AUC0–48 ratio relative to baseline (OATP1B1/1B3 [2]; [13]) | Cmax ratio relative to baseline (OATP1B1/1B3 [2]; [13]) | AUC0–16 ratio relative to baseline (OATP1B1/1B3 [2]; [14]) | AUC0–48 ratio relative to baseline (OATP1B1/1B3 [2]; [14]) | Cmax ratio relative to baseline (OATP1B1/1B3 [2]; [14]) | AUC0–16 ratio relative to baseline (OATP1B1/1B3 [2]; [15]) | AUC0–48 ratio relative to baseline (OATP1B1/1B3 [2]; [15]) | Cmax ratio relative to baseline (OATP1B1/1B3 [2]; [15]) | half-life [8] | AUC(0-t) [9, 16] | other results
1 | CC1=C(CCC(=O)O)c2cc3nc(cc4[nH]c(cc5[nH]c(cc1n2)c(CCC(=O)O)c5C)c(CCC(=O)O)c4C)C(CCC(=O)O)=C3C [CP‐I, coproporphyrin (CP)‐I] | 8.98 (9.10, 16) ng·h/mL | 25.4 (25.6, 12) ng·h/mL | 0.726 (0.740, 21) ng/mL | 11.7 (11.9, 23) ng·h/mL | 28.2 (28.5, 18) ng·h/mL | 1.19 (1.24, 26) ng/mL | 13.2 (13.3, 16) ng·h/mL | 30.3 (30.6, 13) ng·h/mL | 1.44 (1.48, 23) ng/mL | 0.97 (0.89 to 1.06) | 0.91 (0.85 to 0.97) | 1.25 (1.12 to 1.41) | 1.25 (1.18 to 1.32) | 1.01 (0.96 to 1.06) | 2.05 (1.81 to 2.32) | 1.39 (1.29 to 1.51) | 1.07 (1.02 to 1.13) | 2.44 (2.11 to 2.82) | – | – | Km (OATP1B3 [1]): 3.95 µM; baseline plasma concentration (OATP1B1/1B3 [2]; mean and SD, predose, all study periods): 0.59 ± 0.09 ng/mL and 0.90 ± 0.14 nM; Km (OATP1B1 [3]): 0.13 µM; baseline plasma concentration, previously reported range (OATP1B1/1B3 [4]): 0.5 to 1.5 nM
2 | CC1=C(CCC(=O)O)c2cc3nc(cc4[nH]c(cc5[nH]c(cc1n2)c(C)c5CCC(=O)O)c(CCC(=O)O)c4C)C(CCC(=O)O)=C3C [CP‐III] | 1.20 (1.22, 19) ng·h/mL | 3.32 (3.44, 23) ng·h/mL | 0.104 (0.105, 16) ng/mL | 1.07 (1.24, 73) ng·h/mL | 2.77 (3.44, 41) ng·h/mL | 0.113 (0.116, 25) ng/mL | 1.23 (1.30, 36) ng·h/mL | 2.87 (3.23, 41) ng·h/mL | 0.115 (0.119, 26) ng/mL | 0.94 (0.84 to 1.06) | 0.86 (0.82 to 0.95) | 1.31 (1.18 to 1.46) | 0.96 (0.85 to 1.08) | 0.90 (0.80 to 1.01) | 1.34 (1.18 to 1.53) | 1.01 (0.86 to 1.20) | 0.79 (0.60 to 1.03) | 1.49 (1.24 to 1.78) | – | – | –
3 | CC(C)(C)[C@@H]1NC(=O)O[C@@H]2CCC[C@H]2OC/C=C/C(F)(F)c2nc3ccccc3nc2O[C@@H]2C[C@@H](C(=O)N[C@]3(C(=O)NS(=O)(=O)C4(C)CC4)C[C@H]3C(F)F)N(C2)C1=O [GLE, glecaprevir] | – | – | – | – | – | – | – | – | – | – | – | – | – | – | – | – | – | – | about 6 hours | 344 ng·h/mL | fu,p (fraction of unbound inhibitor in plasma) [5]: 0.025; IC50 (OATP1B3 [6]): 64 nM; IC50 (OATP1B1 [7]; in vitro): 17 nM; share of exposure observed in the first 16 hours postdose ([9]; across formulations): 94–97%; exposures (Cmax, AUC0–16, AUC0–48) lower relative to reference formulation C ([9]; formulation A, fasting): ~ 80%; exposures (Cmax, AUC0–16, AUC0–48) lower relative to reference formulation C ([9]; formulation B, fasting): ~26%; AUC(0-t) [9, 17]: 1330 ng·h/mL; AUC(0-t) [9, 18]: 1800 ng·h/mL; AUC(0-t) [9, 19]: 367 ng·h/mL; AUC(0-t) [9, 20]: 1370 ng·h/mL; AUC(0-t) [9, 21]: 1850 ng·h/mL; Cmax [9, 22]: 88.5 ng/mL; Cmax [9, 23]: 330 ng/mL; Cmax [9, 24]: 444 ng/mL; OATP1B1 R value (OATP1B1 [10]): 5.5; OATP1B3 R value (OATP1B3 [11]): 2.2
4 | COC(=O)N[C@H](C(=O)N1CCC[C@H]1c1nc2cc([C@H]3CC[C@H](c4cc5nc([C@@H]6CCCN6C(=O)[C@@H](NC(=O)OC)[C@@H](C)OC)[nH]c5cc4F)N3c3cc(F)c(N4CCC(c5ccc(F)cc5)CC4)c(F)c3)c(F)cc2[nH]1)[C@@H](C)OC [PIB, pibrentasvir] | – | – | – | – | – | – | – | – | – | – | – | – | – | – | – | – | – | – | ~13 h | 546 ng·h/mL | IC50 (OATP1B1 [7]; in the presence of 4% bovine serum albumin): 1300 nM; RB (blood-to-plasma concentration ratio) [12]: 0.62; exposures lower relative to reference formulation C ([9]; formulations A and B, fasting): 28–49%; AUC(0-t) [9, 17]: 514 ng·h/mL; AUC(0-t) [9, 18]: 977 ng·h/mL; AUC(0-t) [9, 19]: 658 ng·h/mL; AUC(0-t) [9, 20]: 622 ng·h/mL; AUC(0-t) [9, 21]: 1170 ng·h/mL; Cmax [9, 22]: 86.8 ng/mL; Cmax [9, 23]: 83.7 ng/mL; Cmax [9, 24]: 163 ng/mL; OATP1B1 R value (OATP1B1 [10]): 1.4
